Laboratory results: ChEMBL document CHEMBL4613272, “Anti-HIV-Active Nucleoside Triphosphate Prodrugs” (J Med Chem, 2020)
pEC50: −log10 of the molar value.

Experiments:
[1] = Half life in pH 7.3 phosphate buffered saline by HPLC analysis; assay type: physicochemical
Outline: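 Prodrug from 50 mM DMSO-d6 stock diluted to 1.9 mM with water/DMSO-d6. Reaction started by adding phosphate buffer (50 mM stock, pH 7.3). Products followed by analytical RP18 HPLC with TBAA or TEAA buffer/acetonitrile gradient.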

[2] = Prodrug conversion in pH 7.3 phosphate buffered saline assessed as pig liver esterase-mediated gamma-(C16-ACB)-d4TTP formation by HPLC analysis; assay type: ADME, Sus scrofa; settings: in vitro
Outline: (§1)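 Prodrug diluted from 50 mM DMSO stock through a 6.0 mM intermediate into DMSO/50 mM PBS pH 7.3. Started with pig liver esterase (3 mg/mL solution in PBS) and shaken at 37 °C, 800 rpm. Aliquots quenched in MeOH at intervals, filtered, stored in liquid nitrogen and analysed by RP18 HPLC.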

[3] = Prodrug conversion in pH 7.3 phosphate buffered saline assessed as pig liver esterase-mediated d4TTP formation by HPLC analysis; assay type: ADME, Sus scrofa; settings: in vitro; outline: as §1
[4] = Prodrug conversion in pH 7.3 phosphate buffered saline assessed as pig liver esterase-mediated d4TMP formation by HPLC analysis; assay type: ADME, Sus scrofa; settings: in vitro; outline: as §1
[5] = Half life in pH 7.3 phosphate buffered saline in presence of pig liver esterase by HPLC analysis; assay type: ADME, Sus scrofa; outline: as §1
[6] = Half life in human CEM/0 cell extracts by HPLC analysis; assay type: ADME, CCRF-CEM
Outline: (§2)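 Cell extract prepared from CEM cells grown in RPMI-1640-based medium to ~3·10^6 cells/mL. Cells washed twice in cold PBS, resuspended at 10^8 cells/mL, sonicated, cleared at 10,000 rpm and stored at -80 °C. Prodrug at 6.0 mM hydrolysis solution in DMSO-d6 mixed with water and extract at 37 °C over time. Samples iced, sonicated and centrifuged; supernatant analysed by RP18 HPLC. t1/2 calculated as for chemical hydrolysis.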

[7] = Prodrug conversion in human CEM/0 cell extracts assessed as gamma-(C16-ACB)-d4TTP formation by HPLC analysis; assay type: ADME; settings: ccrf-cem; outline: as §2
[8] = Prodrug conversion in human CEM/0 cell extracts assessed as d4TDP formation by HPLC analysis; assay type: ADME; settings: ccrf-cem; outline: as §2
[9] = Prodrug conversion in human CEM/0 cell extracts assessed as d4TTP formation by HPLC analysis; assay type: ADME; settings: ccrf-cem; outline: as §2
[10] = Prodrug conversion in human CEM/0 cell extracts assessed as d4TMP formation by HPLC analysis; assay type: ADME; settings: ccrf-cem; outline: as §2
[11] = Cytotoxicity against human CEM cells assessed as reduction in cell proliferation; assay type: cell-based; settings: CEM cells (CCRF-CEM)
Outline: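 CC50 is the compound concentration inhibiting CEM CD4+ T-cell proliferation by 50%. Mean ± SD of n=2-3 independent experiments.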

[12] = Selectivity index, ratio of CC50 for human CEM cells to EC50 for HIV1 HE infected in human CEM/0 cells; settings: CEM cells (CC50) and HIV1 HE infected CEM/0 cells (EC50)
[13] = test system: Human immunodeficiency virus 2; assay: Antiviral activity against HIV2 ROD infected in thymidine kinase-deficient human CEM cells assessed as inhibition of virus-induced giant cell formation measured after 4 to 5 days by microscopic analysis; settings: Human immunodeficiency virus 2, ISOLATE ROD, CCRF-CEM
[14] = Prodrug conversion in human CEM/0 cell extracts assessed as gamma-(C6-ACB)-d4TTP formation by HPLC analysis; assay type: ADME; settings: ccrf-cem; outline: as §2
[15] = test system: Human immunodeficiency virus 1; assay: Antiviral activity against HIV1 HE infected in human CEM/0 cells assessed as inhibition of virus-induced giant cell formation measured after 4 to 5 days by microscopic analysis; settings: Human immunodeficiency virus 1, HE, CCRF-CEM
[16] = test system: Human immunodeficiency virus 2; assay: Antiviral activity against HIV2 ROD infected in human CEM/0 cells assessed as inhibition of virus-induced giant cell formation measured after 4 to 5 days by microscopic analysis; settings: Human immunodeficiency virus 2, ISOLATE ROD, CCRF-CEM
[17] = Cytotoxicity against mouse eEND.2 cells assessed as reduction in cell viability by WST-1 assay; assay type: cell-based; settings: read-out: LD50 (the source's name)

Row | half-life [1] [days] | Drug metabolism [2] | Drug metabolism [3] | Drug metabolism [4] | half-life [5] [min] | half-life [6] [min] | Drug metabolism [7] | Drug metabolism [8] | Drug metabolism [9] | Drug metabolism [10] | pEC50 [13] | Drug metabolism [14] | pEC50 [15] | pEC50 [16] | Compound | CC50 [11] [µM] | selectivity ratio [12] | CC50 [17] [mM]
1 | 3.46 | Metabolite_Detected | Metabolite_Detected | Metabolite_Notdetected | 282 | 114 | Metabolite_Detected | Metabolite_Detected | Metabolite_Notdetected | Metabolite_Detected | 6.96 | – | – | – | CCCCCCCCCCCCCCCCOC(=O)Oc1ccc(COP(=O)(OCc2ccc(OC(=O)CC)cc2)OP(=O)(O)OP(=O)(O)OC[C@@H]2C=C[C@H](n3cc(C)c(=O)[nH]c3=O)O2)cc1.N.N (stereo partly drawn) | 34 | 1260 | –
2 | 3.96 | – | Metabolite_Detected | – | – | 150 | – | – | – | – | 6.68 | Metabolite_Detected | 6.52 | 7.15 | CCCCCCCCCCCC(=O)Oc1ccc(COP(=O)(OCc2ccc(OC(=O)OCCCCCC)cc2)OP(=O)(O)OP(=O)(O)OC[C@@H]2C=C[C@H](n3cc(C)c(=O)[nH]c3=O)O2)cc1.N.N (stereo partly drawn) | 41 | 137 | –
3 | – | – | – | – | – | – | – | – | – | – | – | – | – | – | OCc1ccc(O)cc1 [PARAHYDROXYBENZYL ALCOHOL] | – | – | 50
